Published values of several laboratories.
Protocols differ between the studies behind these lines.

Compound	host	medium	route	dose	notes	measurement	value
CCc1cc(OC)c2nccc(N3CCc4c(cc(Cn5ccnc5)cc4-c4cn(C)nc4C(F)(F)F)C3=O)c2c1	male CD-1 mouse	plasma	intravenous	3 mg/kg	–	MRT(0-inf)	0.7 h
CC1(C)CC[C@]2(C(=O)O)CC[C@]3(C)C(=CC[C@@H]4[C@@]5(C)C[C@@H](O)[C@H](OC(=O)/C=C/c6ccc(O)cc6)C(C)(C)[C@@H]5CC[C@]43C)[C@@H]2C1 (relative stereo)	mouse	plasma	intraperitoneal	85 µmol/kg	single dose	MRT(0-inf)	11.9 h
COc1nc(-c2cc(C)c(N[C@@H](C)c3ccc(F)cc3)nn2)ccc1-n1cnc(C)c1	male CD-1 mouse	plasma	intravenous	1 mg/kg	single dose	MRT(0-t)	3.62 h
CC(C)(Nc1nc(-c2ccccn2)nc2ccccc12)c1ccccn1	female BALB/c mouse	plasma	intravenous	1 mg/kg	–	MRT(0-inf)	1.2 h
CNC(=O)c1cc(OC)cc2c(N3CCc4c(cc(Cn5ccnc5)cc4-c4cn(C)nc4C(F)(F)F)C3=O)ccnc12	male CD-1 mouse	plasma	oral	50 mg/kg	–	MRT(0-inf)	2 h
Cc1cc(NC(=O)c2cccc3cc(-c4cccc5[nH]nc(N)c45)ccc23)ccc1F	male CD-1 mouse	brain	oral	10 mg/kg	–	MRT(0-inf)	3.74 h
COc1ccc2cc(CCC[18F])ccc2c1	male BALB/c mouse	plasma	intravenous	–	–	MRT	0.698 h
COc1nc(-c2cc(C)c(N[C@@H](C)c3c(F)cc(F)cc3F)nn2)ccc1-n1cnc(C)c1	male CD-1 mouse	plasma	intravenous	1 mg/kg	single dose	MRT(0-t)	3.3 h
c1ccc(-c2nc(N3CCC(c4ccccn4)C3)c3ccccc3n2)nc1 (centres unmarked)	female BALB/c mouse	plasma	oral	50 mg/kg	–	MRT(0-inf)	5.7 h
COc1nc(-c2cc(C)c(N[C@@H](C)c3cc(F)cc(F)c3)nn2)ccc1-n1cnc(C)c1	male CD-1 mouse	plasma	intravenous	1 mg/kg	single dose	MRT(0-t)	3.3 h
CCc1cc(C(=O)NC)c2nccc(N3CCc4c(cc(Cn5ccnc5)cc4-c4cn(C)nc4C(F)(F)F)C3=O)c2c1	male CD-1 mouse	plasma	intravenous	3 mg/kg	–	MRT(0-inf)	0.5 h
